Measured values reported in BindingDB's records for doi:10.1021/acs.jmedchem.0c00522 (Leiden University & Oncode Institute, 2020).

Columns and labels:
[1] = target: T1, Phospholipase A and acyltransferase 5 (Homo sapiens, UniProt Q96KN8); assay: Inhibition of full-length C-terminal FLAG-tagged human PLAAT5 expressed in HEK293T cell lysate preincubated for 30 mins followed by MB064 addition and measured after 20 mins by SDS-PAGE based ABPP analysis
T1 sequence (Q96KN8 whole entry): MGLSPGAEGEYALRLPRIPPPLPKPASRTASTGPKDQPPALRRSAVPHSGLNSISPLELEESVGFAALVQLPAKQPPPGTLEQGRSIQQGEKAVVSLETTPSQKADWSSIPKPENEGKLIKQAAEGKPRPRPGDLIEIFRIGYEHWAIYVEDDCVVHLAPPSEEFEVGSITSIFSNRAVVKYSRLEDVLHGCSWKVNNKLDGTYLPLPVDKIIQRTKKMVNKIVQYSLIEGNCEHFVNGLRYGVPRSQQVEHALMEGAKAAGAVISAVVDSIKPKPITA
Method in brief: (§1)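 Dose–response competitive ABPP on cytosol only, from HEK293T overexpressing FLAG-tagged PLAAT. Inhibitor 30 min rt, then MB064 20 min rt. PLAAT2 0.25 μg/μL with 250 nM probe; PLAAT3 0.5 μg/μL with 250 nM; PLAAT4 and PLAAT5 1 μg/μL with 500 nM. Fluorescence normalized to Coomassie. IC50 from curves, reported as pIC50 ± SEM, n = 3.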

[2] = target: T2, Phospholipase A and acyltransferase 2 (Homo sapiens, UniProt Q9NWW9); assay: Inhibition of full-length C-terminal FLAG-tagged human PLAAT2 expressed in HEK293T cell lysate preincubated for 30 mins followed by MB064 addition and measured after 20 mins by SDS-PAGE based ABPP analysis; method in brief: as §1
T2 sequence (Q9NWW9 whole entry): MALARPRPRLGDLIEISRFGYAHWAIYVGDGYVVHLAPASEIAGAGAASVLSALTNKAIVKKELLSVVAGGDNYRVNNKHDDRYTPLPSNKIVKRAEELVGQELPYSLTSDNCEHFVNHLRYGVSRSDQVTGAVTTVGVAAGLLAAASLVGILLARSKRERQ

Row | IC50 [1] [µM] | IC50 [2] [µM] | SMILES
1 | 0.398 | 0.631 | O=C(CCc1ccc(Cl)cc1)C(=O)NCCc1ccccc1
2 | – | 0.158 | O=C(CCCc1ccccc1)C(=O)NCCc1ccc(Oc2ccc(C(F)(F)F)cn2)cc1
